The source made the active and inactive calls.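 How the source made its calls, unless noted: active means NADPH fluorescence slope more negative than the mean of all samples by about 3 SD, 99.7% confidence; inactive means the rest.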

Assay [1] in a line: inhibitors of TNFa-induced NFkB p65 translocation, primary screen, imaging, HUVEC, MLSMR starter and 10KST1 sets (AID 438;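 active means inhibition above 20% together with a positive visual image hit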;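 further: compound added about 3h40 before a 20 min TNFalpha stimulation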;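 on inhibition: signal is the nuclear over cytoplasmic p65 intensity ratio per well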). The note with it: HUVEC TNFa-induced p65 nuclear translocation; cell count: measured here: nuclei count (cytotoxicity indicator), at 2.08 µM; inhibition: at 2 µM, stronger effect = higher value, 0% TNFa-plus-vehicle, 100% no-TNFa wells.
A short description of assay [2]: endothelial E-selectin expression blockers – imaging, HUVEC, immunofluorescence, MLSMR starter and 10KST1 sets, primary screen (AID 487;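 active means visually confirmed hit in the image check and inhibition above 20%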;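 on inhibition: signal is fraction of cell area covered by stained E-selectin grains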;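 on nuclei count: 100% = median nuclei count of all wells on the same plate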). The conditions noted are these: HUVEC TNFalpha-induced E-selectin immunofluorescence imaging, at 2 µM; inhibition: stronger effect = higher value; nuclei count: measured here: cell number, toxicity.
The nature of assay [3]: Primary imaging screen for DUSP6 inhibitors that restore phospho-Erk in transfected HeLa cells, chemical complementation (AID 609;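 active means compounds giving at least 50% inhibition in the cell-based MKP-3 phosphatase rescue imaging test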;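 on inhibition: phospho-Erk level distribution per well compared with pooled transfected vehicle control wells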). The note with it: HeLa MKP-3 transfected, phospho-Erk imaging KS statistic, at 10 µM, cells stimulated with TPA for 15 min.
Assay [4] addresses Dual specificity protein phosphatase 6 (Homo sapiens) (UniProt Q16828). Described as above. The conditions noted are these: HeLa MKP-3 transfected, phospho-Erk imaging KS statistic; at 10 µM; stronger effect = higher value; cells stimulated with TPA for 15 min.
Assay [5] has as its target Voltage-gated potassium channel subunit beta-2 (Rattus norvegicus) (UniProt P62483). Description: inhibitors of rat Kvbeta2 reductase activity – biochemical, NADPH fluorescence, primary screen (AID 622;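 active means fluorescence slope higher than the sample average by over 3 SD, cut at about -0.22 in these data, passing the limit was not always enough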;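 further: slope of raw intensity against log time taken from 70 to 1610 s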). The note with it: recombinant KvBeta, 4-cyanobenzaldehyde reduction, at 10 µM, stronger effect = higher value.
For assay [6] the target is unchanged. As to the kind of experiment: enhancers of rat Kvbeta2 NADPH turnover – biochemical, NADPH fluorescence, primary screen (AID 623).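 Further: fluorescence intensity change per second fitted from 20 to 320 s.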 The conditions noted are these: Recombinant KvBeta, NADPH fluorescence decrease slope, 10 min; at 10 µM; stronger effect = lower value.
Assay [7] deals with Muscarinic acetylcholine receptor M4 (Homo sapiens) (UniProt P08173). As to the kind of experiment: M4-linked GIRK flux change, two-sided – cell-based, HEK293 M4/GIRK, thallium flux, BTC-AM, M4 allosteric agonist project, primary screen (AID 625;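 active means fluorescence slope after compound addition differing from the mean of all tested samples at 99.7% confidence, mostly higher but some lower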;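 further: thallium influx through GIRK channels coupled to M4 in HEK293 cells with BTC-AM dye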). The conditions noted are these: at 10 µM, actives lie on both sides. Put shortly:
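System: HEK293 cells with M4 receptor and GIRK channels | Incubation: Cells overnight at 37 °C, BTC-AM loading 1 h, reads 2 min total | Technique: Kinetic BTC-AM fluorescence sampled at 1 Hz, 10 s pre-addition baseline | Measure: Post-addition slope, 15–24 s, of baseline-normalized fluorescence | Control set: Carbachol positive, DMSO negative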

Assay [8] in a line: inhibitors of larval lipid processing in zebrafish, primary screen, whole organism, PED6 fluorescence, gall bladder and intestine (AID 686;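 active means a full or partial loss of lipid-probe fluorescence in the fish gall bladder, intestine or both, judged by eye; inactive means no fluorescence loss, or compound toxic to the fish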;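 further: larvae 5 to 7 days old with five fish per well; signal comes from phospholipase A2 cleavage of quenched PED6 carried via bile; overnight exposure to compound and PED6 before scoring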). The note with it: Zebrafish larvae PED6 lipid processing, fluorescence scoring; screened at 20 µM (by protocol). Put shortly: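 Test system – live zebrafish larvae aged 5-7 days, whole organism · Buffer or medium – E3 fish medium · Reagent – quenched phospholipase substrate PED6, 100 nM final, ingested by larvae · Doses – 20 µM single dose · Incubation – overnight compound and PED6 incubation · Technique – visual fluorescence microscopy scoring of gall bladder, gut · Read-out basis – visual per-well fluorescence inhibition score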

The nature of assay [9]: loss of swimming-algae plug formation – whole organism, Chlamydomonas reinhardtii, WT vs cilia-less mutant, absorbance, 96-well, primary screen (AID 463189;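 active means inhibition at or above 50% relative to wild type and mutant plate controls; inactive means inhibition below 50%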;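 further: 0% = wild type cc124 cells in DMSO and 100% = ciliumless bld1 mutant cells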). The conditions noted are these: Chlamydomonas reinhardtii gravitaxis, OD600 absorbance, 2 days; at 10 µM; stronger effect = higher value.
Where [10] appears, read: measured here: cell density z-score.
[11] abbreviates: measured here: nuclear c-Myc green intensity z-score.
[12] abbreviates: measured here: nuclear pErk red intensity z-score, stronger effect = higher value.

Sequence of Dual specificity protein phosphatase 6 (Homo sapiens) (Q16828 whole entry, looked up): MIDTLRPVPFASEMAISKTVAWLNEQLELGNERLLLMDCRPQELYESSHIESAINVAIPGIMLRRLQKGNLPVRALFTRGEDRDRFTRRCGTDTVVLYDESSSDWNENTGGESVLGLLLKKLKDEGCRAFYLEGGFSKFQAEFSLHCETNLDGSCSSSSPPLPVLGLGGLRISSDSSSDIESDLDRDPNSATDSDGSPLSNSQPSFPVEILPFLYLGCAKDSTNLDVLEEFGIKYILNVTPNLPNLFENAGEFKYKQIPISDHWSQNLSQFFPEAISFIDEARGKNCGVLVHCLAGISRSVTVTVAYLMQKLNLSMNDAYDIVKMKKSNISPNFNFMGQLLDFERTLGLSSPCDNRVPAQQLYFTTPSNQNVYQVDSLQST
Sequence of Voltage-gated potassium channel subunit beta-2 (Rattus norvegicus) (P62483 whole entry, looked up): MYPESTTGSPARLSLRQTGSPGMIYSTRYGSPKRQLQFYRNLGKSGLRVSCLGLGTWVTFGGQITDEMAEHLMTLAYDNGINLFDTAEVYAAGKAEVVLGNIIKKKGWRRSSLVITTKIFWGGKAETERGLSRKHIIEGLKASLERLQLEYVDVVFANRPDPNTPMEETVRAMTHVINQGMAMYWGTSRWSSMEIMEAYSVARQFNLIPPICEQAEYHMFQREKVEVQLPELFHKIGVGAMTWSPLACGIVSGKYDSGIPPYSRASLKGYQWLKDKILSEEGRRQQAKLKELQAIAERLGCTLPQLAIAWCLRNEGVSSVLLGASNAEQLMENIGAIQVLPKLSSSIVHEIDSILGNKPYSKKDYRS
Sequence of Muscarinic acetylcholine receptor M4 (Homo sapiens) (P08173 whole entry, looked up): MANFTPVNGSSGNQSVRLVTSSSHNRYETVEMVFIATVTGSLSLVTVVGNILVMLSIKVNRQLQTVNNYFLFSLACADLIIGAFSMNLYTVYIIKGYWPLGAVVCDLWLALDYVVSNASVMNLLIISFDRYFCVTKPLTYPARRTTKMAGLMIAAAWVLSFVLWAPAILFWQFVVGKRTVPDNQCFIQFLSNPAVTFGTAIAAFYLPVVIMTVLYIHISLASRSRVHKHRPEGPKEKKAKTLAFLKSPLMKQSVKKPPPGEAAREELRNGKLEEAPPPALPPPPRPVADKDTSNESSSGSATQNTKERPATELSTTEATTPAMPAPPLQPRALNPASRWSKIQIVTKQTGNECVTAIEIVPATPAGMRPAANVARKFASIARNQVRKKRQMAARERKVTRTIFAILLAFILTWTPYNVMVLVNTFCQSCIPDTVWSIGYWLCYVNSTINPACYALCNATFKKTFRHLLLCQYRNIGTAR

Usually inhibition stands for the drop in the measured response relative to a control, in per cent. With `O=C(c1ccc(=O)oc1)N1CCN(C(c2ccccc2)c2ccccc2)CC1`, the cell count in assay [1] was determined as 630. Also, the inhibition was -3.2% (inactive) in assay [1], -22.1% (inactive) in assay [2], -3.95% (inactive) in assay [4] and 4.32% (inactive) in [9]. Also, in assay [2], the nuclei count was determined as 168%. The values for the z-score in [3] (setting [10]), in assay [3] (setting [11]) and in [3] (setting [12]) were -0.99, 0.461 and 1.67, respectively. Further, the fluorescence slope in assay [5] was -0.474 (inactive); in assay [7], 0.00524 (inactive). In [6], the NADPH fluorescence slope was -7.6e-05 (inactive). Further, the molecule was called inactive in assay [8].
On to `Cc1cc(C)n(S(=O)(=O)/C=C/c2ccccc2)n1`, for which the cell count in assay [1] came out at 395. Moreover, the inhibition in assay [1] is -10.4% (inactive); in [2] it was -329% (inactive); in assay [4] it was -10.6% (inactive); in [9] it was 25.5% (inactive). This molecule yielded a nuclei count in assay [2] of 150%. In addition, the figures for the z-score in [3] (setting [10]), in [3] (setting [11]) and in [3] (setting [12]) were 8.45e-06, -0.53 and 0.596, respectively. Further, the fluorescence slope was -0.475 (inactive) in [5] and 0.00397 (inactive) in assay [7]. In [6], the NADPH fluorescence slope was -0.000103 (inactive). The molecule was called inactive in assay [8].
Consider `CC(C)COc1ccc(C(=O)NC(CC(C)C)C(=O)O)cc1` (stereo unspecified), for which the cell count in assay [1] was 649. In addition, the inhibition in assay [1] is 9.2% (inactive); in [2], -19.5% (inactive); in assay [4], -13.3% (inactive); in assay [9] it was 25.1% (inactive). The molecule further came in with a nuclei count in [2] of 84.1%. Besides, the z-score in assay [3] (setting [10]) is -0.492; in assay [3] (setting [11]) it was 0.0237; in [3] (setting [12]), 0.136. The fluorescence slope was -0.484 (inactive) in [5] and 0.00574 (inactive) in assay [7]. Moreover, in assay [6], the NADPH fluorescence slope is -4.8e-05 (inactive). The molecule was called inactive in assay [8].
For the molecule `COc1ccc(OCC(O)CN2C(=O)NC(C)(C)C2=O)cc1` (stereo unspecified), the cell count in [1] came out at 617. Moreover, the inhibition was -6.4% (inactive) in assay [1], 33.5% (inactive) in assay [2], 9.42% (inactive) in assay [4] and -2.72% (inactive) in assay [9]. The nuclei count in assay [2] is 155%. Moreover, the z-score in assay [3] (setting [10]) is 0.439; in assay [3] (setting [11]) it was -0.253; in assay [3] (setting [12]), -0.891. Besides, the fluorescence slope in assay [5] is -0.419 (inactive); in [7], 0.0058 (inactive). The NADPH fluorescence slope in assay [6] is -3.6e-05 (inactive). The molecule was classed as inactive in assay [8].
As to `COC(=O)c1sc(NC(=O)c2oc3ccccc3c2C)nc1C`, the cell count in assay [1] was 594. Besides, the inhibition in [1] was -0.2% (inactive); in [2] it was -146% (inactive); in assay [4], 25.8% (inactive); in [9], -10.3% (inactive). The nuclei count in assay [2] was found to be 150%. In addition, the z-score in [3] (setting [10]) was 0.222; in [3] (setting [11]) it was -0.561; in [3] (setting [12]), -0.214. For the same molecule, the fluorescence slope was -0.269 (inactive) in assay [5] and 0.00832 (inactive) in assay [7]. The NADPH fluorescence slope in assay [6] is -4e-05 (inactive). The molecule was called inactive in assay [8].
In the case of `COCCCNc1nc2c(c(=O)[nH]c(=O)n2C)n1CC(O)COc1ccccc1` (stereo unspecified), the cell count in assay [1] came out at 379. For the same molecule, the inhibition was 6.8% (inactive) in [1], -63.3% (inactive) in [2], -0.608% (inactive) in assay [4] and 23.4% (inactive) in assay [9]. Further, in assay [2], the nuclei count is 128%. The z-score in [3] (setting [10]) was -0.311; in assay [3] (setting [11]), -0.833; in assay [3] (setting [12]), 1.79. Also, the fluorescence slope was -0.444 (inactive) in assay [5] and 0.00457 (inactive) in [7]. Also, in assay [6], the NADPH fluorescence slope was -7.9e-05 (inactive). The outcome in [8] was inactive.
For the molecule `Nc1nnnn1/N=C/c1ccco1`, in assay [1], the cell count stood at 510. Besides, the inhibition in assay [1] was -4% (inactive); in assay [2], -8.3% (inactive); in assay [4] it was 11% (inactive); in assay [9], -6.14% (inactive). The molecule further came in with a nuclei count in [2] of 90.4%. For the same molecule, the z-score in assay [3] (setting [10]) was 0.476; in assay [3] (setting [11]), 0.245; in assay [3] (setting [12]), -0.718. Further, the fluorescence slope in assay [5] is -0.502 (inactive); in [7], 0.00713 (inactive). In addition, in [6], the NADPH fluorescence slope is -4.9e-05 (inactive). For the same molecule, the outcome in [8] was inactive.
